Experimental data as given in publication PMC10836733 (Science Advances, 2024).
Substitutions are numbered along the chain they refer to. Numbered stars: 1 amine (or outer) side, 2 acyl side, 3 side chain; on linkers, the order of the positions; unused ones are H or OH. Bridge positions count the residues as written; N and C are the ends. Square brackets hold non-standard residues; d marks the D form. Peptide text beside a SMILES is read from it. X1 = CC(=O)NC(C(=O)OC(C(C)C)C(N[*:1])C(=O)[*:2])C(O)C(C)C; PhLac = O=C(O)[CH](O)Cc1ccccc1; NMeT = CN[CH](C(=O)O)[CH](C)O; NMeA = CN[CH](C)C(=O)O; NMeDha = C=C(NC)C(=O)O

Tests used:
[1] = tested on: mock-transfected HEK293T cells; assay: Ca2+ response of mock-transfected HEK293T cells; format: cell-based, human; conditions: 200 μM
In short: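 Sham-transfected HEK293T cells loaded with Fluo-8 AM (2 μg/ml) in recording buffer for 25 min at room temperature, then 5 min in recording buffer. FLIPR read at room temperature every 1 s; 200 μM test compound or Zn2+ dispensed at 30 s, followed by 150 s recording.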

[2] = target: GHSR (Homo sapiens, UniProt Q92847); assay: FLIPR Ca2+ assay, GHSR expressed in HEK293T-Gα15-GCaMP6s cells; format: cell-based; conditions: for GHSR activation: 200 μM BAs; for Maximal efficacy at GHSR: normalized to 1 μM ghrelin
[3] = target: T1, GPBAR1 (Homo sapiens, UniProt Q8TDU6); assay: CRE luciferase reporter assay; format: cell-based
T1 sequence (Q8TDU6 1-330): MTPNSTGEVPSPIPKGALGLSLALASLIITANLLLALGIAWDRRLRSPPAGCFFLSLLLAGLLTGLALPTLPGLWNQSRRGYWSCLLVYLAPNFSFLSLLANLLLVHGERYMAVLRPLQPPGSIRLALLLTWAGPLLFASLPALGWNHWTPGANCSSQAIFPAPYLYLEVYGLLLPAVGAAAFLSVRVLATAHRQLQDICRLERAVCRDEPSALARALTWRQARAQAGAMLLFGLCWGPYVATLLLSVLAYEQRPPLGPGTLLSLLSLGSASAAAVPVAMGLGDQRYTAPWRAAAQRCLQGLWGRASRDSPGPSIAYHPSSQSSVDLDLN

[4] = tested on: pancreatic acinar cells; assay: Ca2+ imaging in freshly isolated pancreatic acinar cells; format: cell-based, mouse
[5] = tested on: GPR39; conditions: cited from earlier work
[6] = target: T2, mouse GPR39 (Mus musculus, UniProt Q5U431); assay: FLIPR Ca2+ assay in HEK293T cells stably expressing mouse GPR39; format: cell-based; conditions: for GPR39 activation, presence or absence of 4 μM Zn2+: with or without 4 μM Zn2+
T2 sequence (Q5U431 1-456): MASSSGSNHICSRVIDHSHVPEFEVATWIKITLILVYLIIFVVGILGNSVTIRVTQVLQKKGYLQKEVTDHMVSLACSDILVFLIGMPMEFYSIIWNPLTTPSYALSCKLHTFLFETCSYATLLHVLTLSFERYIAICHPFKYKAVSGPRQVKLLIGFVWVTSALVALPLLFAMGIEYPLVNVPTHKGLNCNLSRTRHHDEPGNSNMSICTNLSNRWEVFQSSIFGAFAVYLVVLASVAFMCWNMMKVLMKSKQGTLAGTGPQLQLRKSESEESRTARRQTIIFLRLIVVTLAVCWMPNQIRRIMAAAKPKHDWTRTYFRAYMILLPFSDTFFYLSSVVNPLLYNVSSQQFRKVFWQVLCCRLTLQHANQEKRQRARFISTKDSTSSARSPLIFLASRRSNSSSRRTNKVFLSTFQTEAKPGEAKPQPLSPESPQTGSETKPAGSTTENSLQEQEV

[7] = target: T3, GPR39 (Homo sapiens, UniProt O43194); format: cell-based; conditions: 200 μM
T3 sequence (O43194 1-453): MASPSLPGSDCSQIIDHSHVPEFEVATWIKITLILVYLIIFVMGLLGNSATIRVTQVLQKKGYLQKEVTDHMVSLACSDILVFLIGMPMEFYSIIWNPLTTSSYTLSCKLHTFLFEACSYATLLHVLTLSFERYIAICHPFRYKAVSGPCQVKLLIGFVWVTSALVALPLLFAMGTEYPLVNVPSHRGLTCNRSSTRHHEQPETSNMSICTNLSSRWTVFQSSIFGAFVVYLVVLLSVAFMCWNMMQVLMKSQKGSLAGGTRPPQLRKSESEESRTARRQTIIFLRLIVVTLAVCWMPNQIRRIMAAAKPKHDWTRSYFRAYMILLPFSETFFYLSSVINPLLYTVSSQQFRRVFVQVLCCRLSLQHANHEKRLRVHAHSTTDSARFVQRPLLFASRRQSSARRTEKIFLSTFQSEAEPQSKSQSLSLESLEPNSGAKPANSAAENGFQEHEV
In short: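 HEK293T cells stably expressing Gα15 and GCaMP6s, on poly-D-lysine-coated plates, transiently transfected with human GPCR cDNAs. Test compound added by pipette at 200 μM; intracellular Ca2+ imaged by confocal microscopy.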

[8] = target: T4, H17A/H19A mutant GPR39 (Mus musculus, UniProt Q5U431, H17A/H19A); assay: FLIPR Ca2+ assay, HEK293T cells expressing GPR39 H17A/H19A mutant; format: cell-based
T4 sequence (Q5U431 1-456 H17A/H19A): T2 sequence (Q5U431 1-456) with H17A, H19A
In short: (§1)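 HEK293T cells expressing mouse GPR39 H17A/H19A mutant or zebrafish GPR39, Fluo-8-loaded, read by FLIPR at room temperature (addition at 30 s, 150 s recording). Where Zn2+ used, cells preincubated with 4 μM Zn2+ in recording buffer for 5 min and it was kept with all compound concentrations. Responses normalized to 200 μM LCAS; n = 3 or 4.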

[9] = tested on: zebrafish (Danio rerio) GPR39 (zfGPR39); assay: FLIPR Ca2+ assay, HEK293T cells expressing zebrafish GPR39; format: cell-based
In short: as §1

[10] = tested on: G. Gallus GPR39; assay: FLIPR Ca2+ assay, HEK293T cells expressing chicken GPR39; format: cell-based, chicken (Gallus Gallus)
[11] = tested on: G. japonicus GPR39; assay: FLIPR Ca2+ assay, HEK293T cells expressing gecko GPR39; format: cell-based, gecko (Gekko japonicus)
[12] = tested on: X. laevis GPR39; assay: FLIPR Ca2+ assay, HEK293T cells expressing frog GPR39; format: cell-based, frog (Xenopus laevis)
[13] = tested on: pancreatic acinar cells; assay: Amylase release from isolated pancreatic acini; format: cell-based, mouse; conditions: 500 μM LCAS, 500 μM TLCAS, 1 nM caerulein
In short: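 Mouse acini (WT, Gpr39−/−, Gpbar1−/−) isolated and held as for the LDH assay, then exposed to test compound at 37°C for 30 min. Amylase activity measured in supernatant. Vehicle leakage subtracted as basal; net release expressed as % of total activity (0.5% Triton X-100 lysate). One-way ANOVA with Tukey posttest versus WT.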

[14] = tested on: pancreatic acinar cells; assay: Acinar cell injury: PI uptake, LDH leakage, blebbing; format: cell-based, mouse; conditions: 4 hours
In short: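 Mouse acini (WT, Gpr39−/−, Gpbar1−/−) digested with 1 mg/ml collagenase IV, collected on 150-μm nylon cloth, and suspended in Hepes-buffered DMEM/F12 with 1 mg/ml BSA. Exposed to test compound at 37°C for 4 h. LDH in supernatant measured by kit, expressed as % of total LDH (0.5% Triton X-100 lysate). PI uptake: acini resuspended in 2 μg/ml PI, fluorescence ex 536/em 617 nm, normalized to vehicle.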

[15] = WT mice, LCAS 500 μM, TLCAS 500 μM, caerulein 100 nM

Chain of GHSR (Q92847 whole entry): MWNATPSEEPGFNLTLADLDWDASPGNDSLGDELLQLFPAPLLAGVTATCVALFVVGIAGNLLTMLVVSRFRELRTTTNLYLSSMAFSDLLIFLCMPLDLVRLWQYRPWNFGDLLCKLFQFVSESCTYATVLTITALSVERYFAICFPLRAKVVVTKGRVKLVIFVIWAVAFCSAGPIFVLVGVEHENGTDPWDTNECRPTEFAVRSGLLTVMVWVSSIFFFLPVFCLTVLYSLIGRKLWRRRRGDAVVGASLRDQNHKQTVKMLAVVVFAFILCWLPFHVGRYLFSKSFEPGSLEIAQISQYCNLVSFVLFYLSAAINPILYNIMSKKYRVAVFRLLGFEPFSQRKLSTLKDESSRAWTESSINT

C[C@H](CCC(=O)O)[C@H]1CC[C@H]2[C@@H]3[C@H](O)C[C@@H]4C[C@H](O)CC[C@]4(C)[C@H]3CC[C@]12C [CDCA, chenodeoxycholic acid]
Ca2+ elevation in mock-transfected cells [1]: nonspecific Ca^2+ elevations | GHSR activation [2]: activated | Maximal efficacy at GHSR [2]: comparable to ghrelin

COc1ccc(Cn2c(CCc3ccccc3)nnc2[C@@H](Cc2c[nH]c3ccccc23)NC(=O)CN)cc1 [JMV-2959, JMV2959]
Effect on Ca2+ mobilization induced by LCA in GHSR-expressing cells ([2]; 10 μM JMV2959, LCA 200 μM): moderately but not fully inhibited

C[C@H](CCC(=O)O)[C@H]1CC[C@H]2[C@@H]3CC[C@@H]4C[C@H](O)CC[C@]4(C)[C@H]3C[C@H](O)[C@]12C [DCA, deoxycholic acid]
GPBAR1 activation [3]: potent agonists | Ca2+ elevation in mock-transfected cells [1]: nonspecific Ca^2+ elevations | Effect on GHSR activation by ghrelin ([2]; 10 μM BA): did not potentiate or attenuate | GHSR activation [2]: activated | Maximal efficacy at GHSR [2]: comparable to ghrelin

CC[C@H]1[C@@H](O)[C@@H]2[C@H](C[C@H](O)[C@]3(C)[C@@H]([C@H](C)C[C@H](C)C(=O)O)CC[C@@H]23)[C@@]2(C)CC[C@@H](O)C[C@@H]12 [INT-777]
Ca2+ elevation in acinar cells by GPBAR1 ligands and agonist [4]: not observed

C[C@H](CCC(=O)O)[C@H]1CC[C@H]2[C@@H]3[C@@H](O)C[C@@H]4C[C@H](O)CC[C@]4(C)[C@H]3CC[C@]12C [UDCA, ursodeoxycholic acid]
Effect on GHSR activation by ghrelin ([2]; 10 μM BA): did not potentiate or attenuate | GHSR activation [2]: activated | Maximal efficacy at GHSR [2]: comparable to ghrelin

CCCCCC1OC1C/C=C\C/C=C\C/C=C\CCCC(=O)O (racemic) [14(15)-EET, (±)14(15)-epoxy-5Z,8Z,11Z-eicosatrienoic acid]
GPR39 blockade (report) [5]: blocked

[Zn+2] [Zn^2+]
Zn2+ concentration that notably shifts GPR39 activation by LCAS [6]: above 1 μM | Effect of Zn2+ on GPR39-mediated calcium response to TLCAS ([6]; 4 μM Zn2+, leftward shift of the dose-response curve): potentiated | Ca2+ response of GPR39-transfected HEK293T cells [7]: exhibited Ca^2+ responses | Ca2+ response of mock-transfected HEK293T cells [1]: responded to neither | Effect of H17A/H19A mutations on Zn2+-induced Ca2+ elevation [8]: abolished | zfGPR39 activation [9]: little response | Response of chicken GPR39 [10]: strong dose-dependent responses | Response of gecko GPR39 [11]: strong dose-dependent responses | Response of frog GPR39 [12]: strong dose-dependent responses

5b-cholestanpentol
GPR39 activation, presence or absence of 4 μM Zn2+ [6]: robustly activated | zfGPR39 activation [9]: minimal effects

CC(C)CCC[C@@H](C)[C@H]1CC[C@H]2[C@@H]3CC=C4C[C@@H](OS(=O)(=O)O)CC[C@]4(C)[C@H]3CC[C@]12C [cholesterol-S, cholesterol 3-sulfate]
GPR39 activation, presence or absence of 4 μM Zn2+ [6]: could not activate GPR39

Caerulein
Effect of deleting Gpbar1 on induced amylase discharge [13]: did not alter | Effect of Gpr39 knockout on induced PI uptake and LDH leakage ([14]; Gpr39 knockout): did not affect | LDH release from isolated acinar cells [14, 15]: increased LDH release | PI uptake into isolated acinar cells [14, 15]: increased PI uptake

CC(C)CCC[C@@H](C)[C@H]1CC[C@H]2[C@@H]3CC=C4C[C@@H](O)CC[C@]4(C)[C@H]3CC[C@]12C [cholesterol]
GPR39 activation, presence or absence of 4 μM Zn2+ [6]: could not activate GPR39

C=C1C(=O)NC(C)C(=O)N(C)C(C)C(=O)NC(C(OC(=O)C(NC(C)=O)C(O)C(C)C)C(C)C)C(=O)N(C)C(C(C)OC)C(=O)OC(C)C(NC(C)=O)C(=O)OC(Cc2ccccc2)C(=O)N1C (stereo not drawn) [YM254890] (Ac-T[PhLac][NMeDha]A[NMeA][X1][NMeT](Me); ester 1-C; configuration not given here)
Effect on Ca2+ elevation induced by TLCAS in acinar cells ([4]; 10 μM YM254890 for 10 min, 500 μM TLCAS): eliminated

C[C@H](CCC(=O)O)[C@H]1CC[C@H]2[C@@H]3CC[C@@H]4C[C@H](O)CC[C@]4(C)[C@H]3CC[C@]12C [LCA, lithocholic acid]
Enhancement of GPR39 activation by Zn2+ ([6]; 4 μM BA): enhanced | Effect on GHSR activation by ghrelin ([2]; 1 μM LCA): no effect | Effect on GHSR activation by ghrelin ([2]; 10 μM BA): attenuated the effect of ghrelin | GHSR activation [2]: activated | Sensitivity at GHSR ([2]; compared with UDCA, DCA, and CDCA): relatively higher sensitivity | Maximal efficacy at GHSR [2]: lower efficacy

CCCCC[C@H](O)/C=C/C=C\C/C=C\C/C=C\CCCC(=O)O [15(S)-HETE, 15S-hydroxy-5Z,8Z,11Z,13E-eicosatetraenoic acid]
GPR39 activation (report) [5]: GPR39 activation
